From ChEMBL document CHEMBL1144532, “Antiprotozoal and antimicrobial activities of O-alkylated and formylated acylphloroglucinols” (Bioorg Med Chem, 2007)
Converted amounts (≈) assume the structure as drawn. The source made the active and inactive calls. No cut-off for these calls is given here.

Assays:
Leishmania donovani [1] = assay: Antileishmanial activity against Leishmania donovani promastigotes after 48 hrs at 40 ug/mL by Alamar blue assay; assay type: functional, organism-based
Vero [2] = assay: Cytotoxicity against Vero cells by neutral red assay; assay type: cell-based; conditions: chlorocebus sabaeus
How it was run: (§1)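 Cells seeded 25,000/well, grown 24 h, then exposed to samples 48 h; viable cells quantified by neutral red uptake. IC50 taken from logarithmic plots of growth inhibition versus concentration; DMSO vehicle control.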

LLC-PK1 [3] = assay: Cytotoxicity against LLC-PK1 cells by neutral red assay; assay type: cell-based; conditions: Sus scrofa; how it was run: as §1
Candida albicans [4] = assay: Antifungal activity against Candida albicans at 20 ug/mL; assay type: functional, organism-based
Staphylococcus aureus = assay: Antibacterial activity against methicillin-resistant Staphylococcus aureus at 20 ug/mL; assay type: functional, organism-based
How it was run: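 Samples in DMSO, serially diluted in 0.9% saline, tested in duplicate. Inoculum set against the 0.5 McFarland standard by absorbance at 630 nm, then diluted in broth. Growth, solvent and media controls included. Absorbance read at 630 nm before and after incubation. IC50 taken from percent growth versus concentration. Inactivity was scored at 20 µg/mL.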

Cryptococcus neoformans [5] = assay: Antifungal activity against Cryptococcus neoformans at 20 ug/mL; assay type: functional, organism-based
Plasmodium falciparum [6] = assay: Antimalarial activity against Plasmodium falciparum D6; assay type: functional, organism-based
How it was run: (§2)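 P. falciparum-infected erythrocytes at 2% parasitemia, 2% hematocrit in RPMI 1640 with 10% human serum and 60 µg/mL amikacin, exposed to serial dilutions 72 h at 37 °C under 90% N2/5% O2/5% CO2. Parasite LDH measured with Malstat reagent then NBT/PES, stopped with 5% acetic acid, A650; IC50 from dose–response. DMSO 0.25% vehicle.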

Plasmodium falciparum [7] = assay: Antimalarial activity against Plasmodium falciparum W2; assay type: functional, organism-based; how it was run: as §2
[8] = test system: Mycobacterium intracellulare; assay: Antimicrobial activity against Mycobacterium intracellular; assay type: functional, organism-based
How it was run: (§3)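 Samples in DMSO serially diluted in 0.9% saline, tested in duplicate; inocula set against 0.5 McFarland standard (absorbance 630 nm) and diluted in broth to recommended levels. Growth, solvent and media controls included. Read at 630 nm, or fluorescence 544ex/590em for M. intracellulare (modified Alamar Blue), before and after incubation; IC50 from percent growth versus concentration.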

Aspergillus fumigatus = assay: Antifungal activity against Aspergillus fumigatus; assay type: functional, organism-based; how it was run: as §3
Leishmania donovani [9] = assay: Antileishmanial activity against Leishmania donovani promastigotes after 48 hrs by Alamar blue assay; assay type: functional, organism-based
How it was run: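 L. donovani promastigotes grown in RPMI 1640 + 10% fetal calf serum at 26 °C; 3-day culture diluted to 5 × 10^5/mL, drug dilutions made directly in suspension, 48 h at 26 °C. Alamar blue fluorescence 544 nm ex/590 nm em; IC50 and IC90 from percent growth vs concentration curves.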

Vero [10] = assay: Cytotoxicity against Vero cells up to 23.8 ug/mL by neutral red assay; assay type: cell-based; conditions: chlorocebus sabaeus
LLC-PK1 [11] = assay: Cytotoxicity against LLC-PK1 cells up to 23.8 ug/mL by neutral red assay; assay type: cell-based, Sus scrofa; conditions: pig
Vero [12] = assay: Cytotoxicity against Vero cells up to 4.76 ug/mL by neutral red assay; assay type: cell-based; conditions: chlorocebus sabaeus
LLC-PK1 [13] = assay: Cytotoxicity against LLC-PK1 cells up to 4.76 ug/mL by neutral red assay; assay type: cell-based, Sus scrofa; conditions: pig
Candida albicans [14] = assay: Antifungal activity against Candida albicans; assay type: functional, organism-based; how it was run: as §3
Cryptococcus neoformans [15] = assay: Antifungal activity against Cryptococcus neoformans; assay type: functional, organism-based; how it was run: as §3

## CC(=O)c1c(O)cc(O)c(C=O)c1O
Leishmania donovani [1]
  Activity: inactive
Vero [2]
  IC50: 17.5 µg/mL (≈ 89.2 µM)
LLC-PK1 [3]
  IC50: 10 µg/mL (≈ 51 µM)
Candida albicans [4]
  Activity: inactive
Staphylococcus aureus
  Activity: inactive
Cryptococcus neoformans [5]
  Activity: inactive
Plasmodium falciparum [6]
  Activity: inactive
Plasmodium falciparum [7]
  Activity: inactive
[8]
  Activity: inactive
Aspergillus fumigatus
  Activity: inactive

## N=C(N)c1ccc(OCCCCCOc2ccc(C(=N)N)cc2)cc1 [PENTAMIDINE]
Leishmania donovani [9]
  IC50: 1.5 µg/mL (≈ 4.41 µM)
  IC90: 4.9 µg/mL (≈ 14.4 µM)
[8]
  Activity: inactive
Aspergillus fumigatus
  Activity: inactive

## CC(=O)c1c(O)cc(OCCC(C)C)c(C(C)=O)c1O
Leishmania donovani [9]
  IC50: 40 µg/mL (≈ 143 µM)
  IC90: > 40 µg/mL
Vero [10]
  Activity: Not Active
LLC-PK1 [11]
  Activity: Not Active

## CC(C)CCOc1cc(O)c(C(=O)CC(C)C)c(O)c1C(=O)CC(C)C
Leishmania donovani [9]
  IC50: 24 µg/mL (≈ 65.8 µM)
  IC90: > 40 µg/mL
Vero [10]
  Activity: Not Active
LLC-PK1 [11]
  Activity: Not Active

## CC(C)CCOc1cc(O)c(C(=O)CC(C)C)c(O)c1C=O
Leishmania donovani [9]
  IC50: 4.2 µg/mL (≈ 13.6 µM)
  IC90: > 40 µg/mL
Vero [10]
  Activity: Not Active
LLC-PK1 [11]
  Activity: Not Active

## CCN(CC)CCCC(C)Nc1ccnc2cc(Cl)ccc12 (stereo not given)
[8]
  Activity: inactive
Aspergillus fumigatus
  Activity: inactive

## Cc1c(O)c(C=O)c(O)c(C=O)c1O
Leishmania donovani [1]
  Activity: inactive
Candida albicans [4]
  Activity: inactive
Staphylococcus aureus
  Activity: inactive
Cryptococcus neoformans [5]
  Activity: inactive
Plasmodium falciparum [6]
  Activity: inactive
Plasmodium falciparum [7]
  Activity: inactive
Vero [12]
  Activity: Not Active
LLC-PK1 [13]
  Activity: Not Active
[8]
  Activity: inactive
Aspergillus fumigatus
  Activity: inactive

## CC(C)CCOc1cc(O)c(CCC(C)C)c(O)c1C=O
Leishmania donovani [9]
  IC50: 10 µg/mL (≈ 34 µM)
  IC90: 36 µg/mL (≈ 122 µM)
Vero [2]
  IC50: 4.6 µg/mL (≈ 15.6 µM)
LLC-PK1 [3]
  IC50: 11.5 µg/mL (≈ 39.1 µM)

## CC(=O)c1c(O)c(C)c(O)c(C=O)c1O
Leishmania donovani [1]
  Activity: inactive
Candida albicans [14]
  IC50: 15 µg/mL (≈ 71.4 µM)
Staphylococcus aureus
  Activity: inactive
Cryptococcus neoformans [5]
  Activity: inactive
Plasmodium falciparum [6]
  Activity: inactive
Plasmodium falciparum [7]
  Activity: inactive
Vero [12]
  Activity: Not Active
LLC-PK1 [13]
  Activity: Not Active
[8]
  Activity: inactive
Aspergillus fumigatus
  Activity: inactive

## C[C@@H]1[C@H](O)[C@@H](C)/C=C/C=C/C=C/C=C/C=C/C=C/C=C/[C@H](O[C@@H]2O[C@H](C)[C@@H](O)[C@H](N)[C@@H]2O)C[C@@H]2O[C@](O)(C[C@@H](O)C[C@@H](O)[C@H](O)CC[C@@H](O)C[C@@H](O)CC(=O)O[C@H]1C)C[C@H](O)[C@H]2C(=O)O [AMPHOTERICIN B]
Leishmania donovani [9]
  IC50: 0.32 µg/mL (≈ 0.346 µM)
  IC90: 0.9 µg/mL (≈ 0.974 µM)
Candida albicans [14]
  IC50: 0.3 µg/mL (≈ 0.325 µM)
Cryptococcus neoformans [15]
  IC50: 0.7 µg/mL (≈ 0.758 µM)
[8]
  Activity: inactive
Aspergillus fumigatus
  Activity: inactive

## C=CCOc1cc(O)c(C(C)=O)c(O)c1C(C)=O
Leishmania donovani [1]
  Activity: inactive
Vero [10]
  Activity: Not Active
LLC-PK1 [11]
  Activity: Not Active

## C[C@@H]1CC[C@H]2[C@@H](C)C(=O)O[C@@H]3O[C@@]4(C)CC[C@@H]1[C@]32OO4
[8]
  Activity: inactive
Aspergillus fumigatus
  Activity: inactive

## CCC(=O)c1c(O)c(C)c(O)c(C=O)c1O
Leishmania donovani [1]
  Activity: inactive
Candida albicans [14]
  IC50: 5 µg/mL (≈ 22.3 µM)
Staphylococcus aureus
  Activity: inactive
Cryptococcus neoformans [15]
  IC50: 20 µg/mL (≈ 89.2 µM)
Plasmodium falciparum [6]
  Activity: inactive
Plasmodium falciparum [7]
  Activity: inactive
Vero [12]
  Activity: Not Active
LLC-PK1 [13]
  Activity: Not Active
[8]
  Activity: inactive
Aspergillus fumigatus
  Activity: inactive

## CC(=O)c1c(O)cc(O)c(C(C)=O)c1O
Leishmania donovani [9]
  IC50: 27 µg/mL (≈ 128 µM)
  IC90: > 40 µg/mL
Vero [2]
  IC50: 12 µg/mL (≈ 57.1 µM)
LLC-PK1 [3]
  IC50: 11 µg/mL (≈ 52.3 µM)
Candida albicans [4]
  Activity: inactive
Staphylococcus aureus
  Activity: inactive
Cryptococcus neoformans [5]
  Activity: inactive
Plasmodium falciparum [6]
  Activity: inactive
Plasmodium falciparum [7]
  Activity: inactive
[8]
  Activity: inactive
Aspergillus fumigatus
  Activity: inactive

## O=C(O)c1cn(C2CC2)c2cc(N3CCNCC3)c(F)cc2c1=O
[8]
  Activity: inactive
Aspergillus fumigatus
  Activity: inactive

## CC(C)CC(=O)c1c(O)cc(O)c(C=O)c1O
Leishmania donovani [9]
  IC50: 27 µg/mL (≈ 113 µM)
  IC90: 40 µg/mL (≈ 168 µM)
Vero [2]
  IC50: 14 µg/mL (≈ 58.8 µM)
LLC-PK1 [3]
  IC50: 9.5 µg/mL (≈ 39.9 µM)
Candida albicans [4]
  Activity: inactive
Staphylococcus aureus
  Activity: inactive
Cryptococcus neoformans [5]
  Activity: inactive
Plasmodium falciparum [6]
  Activity: inactive
Plasmodium falciparum [7]
  Activity: inactive
[8]
  Activity: inactive
Aspergillus fumigatus
  Activity: inactive

## C=CCOc1cc(O)c(C(=O)CC(C)C)c(O)c1C=O
Leishmania donovani [9]
  IC50: 5.3 µg/mL (≈ 19 µM)
  IC90: 31 µg/mL (≈ 111 µM)
Vero [2]
  IC50: 17 µg/mL (≈ 61.1 µM)
LLC-PK1 [3]
  IC50: 9 µg/mL (≈ 32.3 µM)

## CC(=O)c1c(O)cc(OCCC(C)C)c(C=O)c1O
Leishmania donovani [9]
  IC50: 7.8 µg/mL (≈ 29.3 µM)
  IC90: > 40 µg/mL
Vero [10]
  Activity: Not Active
LLC-PK1 [11]
  Activity: Not Active

## C/C(=C\O)C(=O)c1c(O)cc(O)c(C=O)c1O
Leishmania donovani [9]
  IC50: 29 µg/mL (≈ 122 µM)
  IC90: > 40 µg/mL
Vero [10]
  Activity: Not Active
LLC-PK1 [11]
  Activity: Not Active
Candida albicans [14]
  IC50: 2 µg/mL (≈ 8.4 µM)
Staphylococcus aureus
  Activity: inactive
Cryptococcus neoformans [15]
  IC50: 2.5 µg/mL (≈ 10.5 µM)
Plasmodium falciparum [6]
  Activity: inactive
Plasmodium falciparum [7]
  Activity: inactive
[8]
  Activity: inactive
Aspergillus fumigatus
  Activity: inactive

## C=CCOc1cc(O)c(C(C)=O)c(O)c1C=O
Leishmania donovani [1]
  Activity: inactive
Vero [10]
  Activity: Not Active
LLC-PK1 [11]
  Activity: Not Active

## COc1cccc2c1C(=O)c1c(O)c3c(c(O)c1C2=O)C[C@@](O)(C(=O)CO)C[C@@H]3O[C@H]1C[C@H](N)[C@H](O)[C@H](C)O1
[8]
  Activity: inactive
Aspergillus fumigatus
  Activity: inactive

## CC(C)CCc1c(O)c(C=O)c(O)c(C=O)c1O
Leishmania donovani [1]
  Activity: inactive
Candida albicans [4]
  Activity: inactive
Staphylococcus aureus
  Activity: inactive
Cryptococcus neoformans [5]
  Activity: inactive
Plasmodium falciparum [6]
  Activity: inactive
Plasmodium falciparum [7]
  Activity: inactive
Vero [12]
  Activity: Not Active
LLC-PK1 [13]
  Activity: Not Active
[8]
  Activity: inactive
Aspergillus fumigatus
  Activity: inactive

## CC(C)=CCc1c(O)c(C=O)c(O)c(C(=O)/C(C)=C/O)c1O
Leishmania donovani [9]
  IC90: > 40 µg/mL
Vero [2]
  IC50: 19 µg/mL (≈ 62 µM)
LLC-PK1 [3]
  IC50: 14.5 µg/mL (≈ 47.3 µM)
Candida albicans [4]
  Activity: inactive
Staphylococcus aureus
  Activity: inactive
Cryptococcus neoformans [5]
  Activity: inactive
Plasmodium falciparum [6]
  Activity: inactive
Plasmodium falciparum [7]
  Activity: inactive
[8]
  Activity: inactive
Aspergillus fumigatus
  Activity: inactive

## C=CCOc1cc(O)c(C(=O)CC(C)C)c(O)c1C(=O)CC(C)C
Leishmania donovani [9]
  IC50: 14 µg/mL (≈ 41.9 µM)
  IC90: 36 µg/mL (≈ 108 µM)
Vero [10]
  Activity: Not Active
LLC-PK1 [11]
  Activity: Not Active

## CCC(=O)c1c(O)cc(O)c(C=O)c1O
Leishmania donovani [1]
  Activity: inactive
Vero [2]
  IC50: 18 µg/mL (≈ 85.6 µM)
LLC-PK1 [3]
  IC50: 11 µg/mL (≈ 52.3 µM)
Candida albicans [4]
  Activity: inactive
Staphylococcus aureus
  Activity: inactive
Cryptococcus neoformans [15]
  IC50: 15 µg/mL (≈ 71.4 µM)
Plasmodium falciparum [6]
  Activity: inactive
Plasmodium falciparum [7]
  Activity: inactive
[8]
  Activity: inactive
Aspergillus fumigatus
  Activity: inactive
